The text below walks through data of ChEMBL document CHEMBL1134502, “Aromatic quinolinecarboxamides as selective, orally active antibody production inhibitors for prevention of acute xenograft rejection” (J Med Chem, 2001).

One experiment concerns Jurkat. Nature of the experiment: In vitro inhibition of Jurkat cell proliferation. Type of experiment: functional, cell-based. The following applies: Homo sapiens. A digest of the protocol: (§1)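 Murine B-cells stimulated with TNP-LPS (T-cell-independent type 1) were read for antibody production, the mouse MLR for T-cell activity, and Jurkat proliferation for cytotoxicity. Values are IC50 ± SE in µM, the mean of at least four independent determinations.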

For experiment [1], the system named is Mus musculus. Nature of the experiment: Survival period of mice in days after xenotransplantation and for a dose of 50 mg/kg (Histology = no antibody-mediated rejection). Type of experiment: functional.
Experiment [2] is described as follows: In vitro inhibition of Ab formation from trinitrophenyl-lipopolysaccharide (TNP-LPS) B-cells. The format is functional. Particulars: Mus musculus. In short, it runs like this: as §1
Experiment [3] relates to Mus musculus. Nature of the experiment: In vivo inhibition of TNP-specific immunoglobulin G production at 50 mg/kg/day subcutaneous administration. Type of experiment: functional. Particulars: sc. In short, it runs like this: (§2)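 OF1 mice were immunized iv with TNP-LPS and dosed on day 0 plus the three following days (four doses). The sc vehicle was polyethoxylated castor oil/EtOH; the po vehicle was Labrafil/EtOH/corn oil. Mice were bled on day 6, and serum DNP-specific IgM or IgG was titred by ELISA on DNP-BSA plates at a defined OD405.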

Experiment [4] concerns Mus musculus. Put plainly: Survival period of mice in days after xenotransplantation and for a dose of 3 mg/kg (Histology = antibody-mediated rejection). Type of experiment: functional.
Experiment [5] has as its system Mus musculus. Nature of the experiment: In vivo inhibition of TNP-specific immunoglobulin M production at 50 mg/kg/day, sc. Type of experiment: functional. Particulars: route subcutaneous. In short, it runs like this:
as §2

Experiment [6] has as its system Mus musculus. Nature of the experiment: Survival period of mice in days after xenotransplantation and for a dose of 30 mg/kg (Histology = antibody-mediated rejection, Chronic rejection). Type of experiment: functional.
The subject of experiment [7] is Mus musculus. Put plainly: In vivo inhibition of TNP-specific immunoglobulin M production at 30 mg/kg/day, sc. The format is functional. The following applies: route subcutaneous. A digest of the protocol:
as §2

For experiment [8], the system named is Mus musculus. Nature of the experiment: In vivo inhibition of TNP-specific immunoglobulin G production at 10 mg/kg/day oral administration. Type of experiment: functional. In short, it runs like this:
as §2

The species entered for experiment [9] is Mus musculus. Put plainly: In vitro T-cell immunosuppressive activity in the mouse mixed lymphocyte reaction (MLR). The format is functional. In short, it runs like this:
as §1

The test system of experiment [10] is Mus musculus. Nature of the experiment: In vivo inhibition of TNP-specific immunoglobulin M production at 3 mg/kg/day, sc. Type of experiment: functional. Particulars: route subcutaneous. In short, it runs like this: as §2
Experiment [11] relates to Mus musculus. Nature of the experiment: In vivo inhibition of TNP-specific immunoglobulin G production at 3 mg/kg/day subcutaneous administration. Type of experiment: functional. Particulars: sc. In short, it runs like this:
as §2

Experiment [12] concerns Mus musculus. Put plainly: In vivo inhibition of TNP-specific immunoglobulin G production at 30 mg/kg/day subcutaneous administration. The format is functional. Particulars: sc. A digest of the protocol: as §2
The subject of experiment [13] is Mus musculus. Nature of the experiment: In vivo inhibition of TNP-specific immunoglobulin M production at 10 mg/kg/day, po. The format is functional. A digest of the protocol:
as §2

The compound `C/C=C/C[C@@H](C)[C@@H](O)[C@H]1C(=O)N[C@@H](CC)C(=O)N(C)CC(=O)N(C)[C@@H](CC(C)C)C(=O)N[C@@H](C(C)C)C(=O)N(C)[C@@H](CC(C)C)C(=O)N[C@@H](C)C(=O)N[C@H](C)C(=O)N(C)[C@@H](CC(C)C)C(=O)N(C)[C@@H](CC(C)C)C(=O)N(C)[C@@H](C(C)C)C(=O)N1C` [CYCLOSPORINE] showed an IC50 in the experiment with Jurkat of over 10 µM.

For the compound `Cc1oncc1C(=O)Nc1ccc(C(F)(F)F)cc1` [LEFLUNOMIDE], the IC50 in the experiment on Jurkat came to 34.6 µM; in experiment [2] it was 5.1 µM; in the experiment listed under Mus musculus [9], 11.4 µM. Besides, the Survival is over 28 days in the experiment on Mus musculus [1], 7 days in the experiment on Mus musculus [4] and over 7 days in the experiment with Mus musculus [6]. In addition, the figures for the inhibition in vivo at 50 mg/kg/day in the experiment with Mus musculus [3] and in the experiment on Mus musculus [5] were 85% and 71%, respectively. Moreover, the inhibition in vivo at 30 mg/kg/day in the experiment with Mus musculus [7] turned out to be 37%; in the experiment with Mus musculus [12], 39%. Besides, the inhibition in vivo at 10 mg/kg/day was under 0% in the experiment with Mus musculus [8] and 5% in the experiment with Mus musculus [13]. In addition, the inhibition in vivo at 3 mg/kg/day with Mus musculus [10] and in the experiment on Mus musculus [11] was under 0% each time.
